Entries after “also recorded” stand apart in the source; their conditions may differ.
Key:
SW620 = test: γ-H2AX DNA damage assay; assay type: cell-based; settings: concentration range 0–40 μM
[1] = system: TOP2A-dependent TCF-transcription in SW620-TOP tumor organoids; test: 3D tumor organoid TOPflash reporter assay; assay type: cell-based
Method in brief: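 SW620 cells stably carrying pCDH-TOPflash-luc-EF1-puro were seeded at 5,000 cells/well in ultra-low-attachment U-bottom wells, centrifuged, given 2% Matrigel (final) and grown 72 h in phenol red-free RPMI-1640 with 5% FBS. Organoids were treated 72 h. One-Glo luciferase and CellTiter-Glo 3D were added 1:1 and luminescence read. TCF signal was normalised to viability, then to DMSO controls.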

Human TOP2A = Human TOP2A (Homo sapiens, UniProt P11388); test: TOP2A decatenation assay; assay type: biochemical; settings: screen at 30 μM / SAR discussion
Method in brief: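 For screening, TOP2A (3U/reaction) was preincubated 20 min at 37 °C with 30 μM test compound in 1.2% DMSO. Then 2 mM ATP and 35 ng kDNA were added for 1 h at 37 °C. Products ran on 0.8% agarose in TBE with 0.2 μg/mL ethidium bromide (1 h, 100 V), and decatenated bands were compared with vehicle. Dose-responses used 2-fold dilutions (58.6 nM–30 μM) and 4U enzyme.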

[2] = Microsome stability studies; assay type: in vitro ADME; settings: mouse microsomes; for microsomal stability (in words): Phase I, 0 to 60 min
Method in brief: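 Female CD-1 mouse liver microsomes (0.5 mg/mL) with 1.5 mM NADPH in 0.1 M phosphate buffer, pH 7.4, were pre-warmed 5 min at 37 °C. Reactions were started with 1 μg/mL test compound and run at 37 °C. Aliquots taken over 0–60 min were quenched with equal-volume acetonitrile and centrifuged (20,000g, 10 min) for LCMS. Compound-stability controls under reaction conditions were included.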

SW620 tumor organoids = test: SW620 tumor organoid growth in volume; assay type: cell-based; settings: 72 h, vs DMSO
hTopoIIα = hTopoIIα (Homo sapiens, UniProt P11388); test: TOP2A ATPase assay; assay type: biochemical; settings: ATP hydrolysis, Vmax unchanged, KM shifts
SW620 cells = test: Tumor organoid CSC stemness assay; assay type: cell-based; settings: SW620 cells pretreated 24 h, colonies over seven days, vs DMSO
[3] = system: caspase 3 and 7 activity in SW620 tumor organoids; test: Tumor organoid caspase 3/7 activity; assay type: cell-based; settings: higher doses, vs DMSO
Method in brief: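 SW620 cells were seeded at 2,000/well in round-bottom ultra-low-attachment 384-well plates in RPMI-1640 with 5% FBS and 2% Matrigel, grown 72 h, then treated with a range of doses for 72 h. Caspase-Glo 3/7 was added 1:1, plates shaken 30 min, and luminescence read. Staurosporine served as positive control and 0.4% DMSO as negative control.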

In vivo PK studies = settings: female CD-1 mice, single IP 50 mg/kg, plasma
Method in brief: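 Female CD-1 mice got one IP dose of 50 mg/kg in 100% DMSO. Blood was sampled from 0.25–24 h, three mice per time point (21 per compound), into sodium heparin. Plasma was spun out (1800xg, 10 min, 4 °C), frozen at −80 °C, mixed 1:1 with ACN acidified with formic or trifluoroacetic acid (0.1%, varying by compound), centrifuged and analysed by LC-MS/MS.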

[4] = Compound aqueous solubility in PBS; assay type: physicochemical; settings: ratio to prototype 7
Method in brief: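 Test compound (1 mg) was dissolved in 200 μL 10% DMSO in PBS, pH 7.4, and equilibrated as for the 1-propanol solutions (18 h, 25 °C), then centrifuged. The UV absorption spectrum was compared with a fully saturated 1-propanol solution, and solubility was calculated by linear regression.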

[5] = system: TOP2A mediated TCF-transcription; settings: cited from earlier work
[6] = cited from earlier work
[7] = cited from earlier work; remark: listed apart in the source

Chain of Human TOP2A (P11388 whole entry): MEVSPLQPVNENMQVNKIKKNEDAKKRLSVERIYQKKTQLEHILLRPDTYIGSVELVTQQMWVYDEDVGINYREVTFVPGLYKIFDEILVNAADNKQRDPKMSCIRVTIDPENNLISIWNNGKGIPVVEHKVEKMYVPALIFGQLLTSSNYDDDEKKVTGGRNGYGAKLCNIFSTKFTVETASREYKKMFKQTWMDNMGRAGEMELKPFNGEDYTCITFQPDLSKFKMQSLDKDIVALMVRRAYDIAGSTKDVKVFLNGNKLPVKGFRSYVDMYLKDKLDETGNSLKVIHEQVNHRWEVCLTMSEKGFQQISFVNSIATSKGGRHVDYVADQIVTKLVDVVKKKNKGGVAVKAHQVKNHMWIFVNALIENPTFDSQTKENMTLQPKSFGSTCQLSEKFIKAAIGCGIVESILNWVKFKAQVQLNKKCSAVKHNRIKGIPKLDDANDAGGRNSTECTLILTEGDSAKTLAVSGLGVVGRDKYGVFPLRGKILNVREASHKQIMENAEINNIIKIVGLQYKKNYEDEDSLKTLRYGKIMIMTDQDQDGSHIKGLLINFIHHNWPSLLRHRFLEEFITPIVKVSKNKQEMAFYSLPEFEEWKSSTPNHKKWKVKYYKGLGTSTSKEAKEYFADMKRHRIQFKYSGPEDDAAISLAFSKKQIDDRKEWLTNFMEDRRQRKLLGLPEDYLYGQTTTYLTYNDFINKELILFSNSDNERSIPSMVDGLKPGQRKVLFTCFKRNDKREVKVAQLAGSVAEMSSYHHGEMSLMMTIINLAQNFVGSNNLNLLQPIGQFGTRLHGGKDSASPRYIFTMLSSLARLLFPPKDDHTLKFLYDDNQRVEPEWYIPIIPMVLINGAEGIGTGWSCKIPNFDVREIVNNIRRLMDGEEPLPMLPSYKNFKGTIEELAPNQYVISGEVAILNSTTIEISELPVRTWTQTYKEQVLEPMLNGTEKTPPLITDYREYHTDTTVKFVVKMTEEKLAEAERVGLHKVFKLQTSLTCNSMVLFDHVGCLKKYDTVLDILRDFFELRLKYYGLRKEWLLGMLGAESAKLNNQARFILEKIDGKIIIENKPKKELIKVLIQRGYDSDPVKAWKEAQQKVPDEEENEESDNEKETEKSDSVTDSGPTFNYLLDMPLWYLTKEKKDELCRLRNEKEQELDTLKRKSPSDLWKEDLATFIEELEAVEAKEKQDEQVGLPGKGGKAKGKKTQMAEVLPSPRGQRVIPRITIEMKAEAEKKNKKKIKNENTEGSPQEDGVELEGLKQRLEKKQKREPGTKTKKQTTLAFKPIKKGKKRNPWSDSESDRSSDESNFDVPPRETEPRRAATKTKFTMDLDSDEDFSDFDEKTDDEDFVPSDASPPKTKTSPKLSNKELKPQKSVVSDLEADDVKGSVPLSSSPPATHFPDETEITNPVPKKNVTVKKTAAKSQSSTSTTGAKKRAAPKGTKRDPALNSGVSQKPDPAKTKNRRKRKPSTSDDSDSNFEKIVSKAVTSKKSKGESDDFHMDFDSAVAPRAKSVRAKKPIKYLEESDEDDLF
Chain of hTopoIIα (P11388 whole entry): as above

## CC(=O)Nc1ccc2c(-c3cc(F)ccc3O)ccnc2c1O [Compound 7, 7-Acetamido-4-(5-fluoro-2-hydroxyphenyl)-8-hydroxyquinoline]
SW620
  DNA double stranded breaks (H2AX S139 phosphorylation immunofluorescence): do not cause DNA DSBs
[1]
  inhibition of TOP-activity (TOPflash) in words: significantly inhibit
Human TOP2A
  inhibition of TOP2A decatenation (in words): complete inhibition
[2]
  microsomal stability (in words): metabolized faster within the first 30 minutes
SW620 tumor organoids
  tumor organoid growth in volume: significantly inhibited tumor organoid growth
hTopoIIα
  mode of TOP2A inhibition: competitive mode of inhibition
SW620 cells
  colony formation (clonogenic assay): inhibit colony formation
[3]
  induction of apoptosis (caspase 3 and 7 cleavage) in words: induce apoptosis
In vivo PK studies
  CL: 64.5 mL/min/kg

## CC(=O)Nc1ccc2c(-c3ccccc3)ccnc2c1O [Compound 28, 7-Acetamido-4-(phenyl)-8-hydroxyquinoline]
[2]
  microsomal stability (in words): biphasic kinetics

## CC(=O)Nc1ccc2c(-c3ccc(F)cc3)ccnc2c1O [Compound 30, 7-Acetamido-4-(4-fluorophenyl)-8-hydroxyquinoline]
Human TOP2A
  inhibition of TOP2A decatenation (in words): activity is lost

## CC(=O)Nc1ccc2c(-c3cccc(C(F)(F)F)c3)ccnc2c1O [Compound 31, 7-Acetamido-4-((3-trifluoromethyl)phenyl)-8-hydroxyquinoline]
Human TOP2A
  inhibition of TOP2A decatenation (in words): excellent inhibitory activity
[2]
  microsomal stability (in words): not readily transformed by Phase I metabolic enzymes

## CC(=O)Nc1ccc2c(-c3ccc(C(F)(F)F)cc3)ccnc2c1O [Compound 32, 7-Acetamido-4-((4-trifluoromethyl)phenyl)-8-hydroxyquinoline]
Human TOP2A
  inhibition of TOP2A decatenation (in words): excellent inhibitory activity

## CC(=O)Nc1ccccc1-c1ccnc2c(O)c(NC(C)=O)ccc12 [Compound 34, 7-Acetamido-4-(2-acetamidophenyl)-8-hydroxyquinoline]
Human TOP2A
  inhibition of TOP2A decatenation (in words): significant loss of activity

## CC(=O)Nc1ccc(-c2ccnc3c(O)c(NC(C)=O)ccc23)cc1 [Compound 35, 7-Acetamido-4-(4-acetamidophenyl)-8-hydroxyquinoline]
Human TOP2A
  inhibition of TOP2A decatenation (in words): restored inhibitory activity
[2]
  microsomal stability (in words): not readily transformed by Phase I metabolic enzymes

## CC(=O)Nc1cccc(-c2ccnc3c(O)c(NC(C)=O)ccc23)c1 [Compound 36, 7-Acetamido-4-(3-acetamidophenyl)-8-hydroxyquinoline]
Human TOP2A
  inhibition of TOP2A decatenation (in words): significant loss of activity

## CC(=O)Nc1ccc2c(-c3cc(C(F)(F)F)ccc3O)ccnc2c1O [Compound 37, 7-Acetamido-4-(2-hydroxy-5-trifluoromethylphenyl)-8-hydroxyquinoline]
Human TOP2A
  inhibition of TOP2A decatenation (in words): excellent inhibitory activity

## CC(=O)Nc1ccc2c(-c3cc(Cl)ccc3O)ccnc2c1O [Compound 38, 7-Acetamido-4-(5-chloro-2-hydroxyphenyl)-8-hydroxyquinoline]
Human TOP2A
  inhibition of TOP2A decatenation (in words): did not inhibit

## O=C(CCN1CCOCC1)Nc1ccc2c(-c3cc(F)ccc3O)ccnc2c1O [Compound 42, 4-(5-fluoro-2-hydroxyphenyl)-8-hydroxy-7-(3-(morpholin-4-yl)propanamido)quinoline]
[2]
  microsomal stability (in words): least stable
SW620 tumor organoids
  tumor organoid growth in volume: significantly inhibited tumor organoid growth
[4]
  solubility in PBS compared to prototype 7: 3.4 times
[3]
  induction of apoptosis (caspase 3 and 7 cleavage) in words: induce apoptosis
In vivo PK studies
  CL: 62.2 mL/min/kg

## CC(=O)Nc1ccc2c(-c3cc4ccccc4o3)ccnc2c1O [Compound 53, 7-Acetamido-4-(2-benzofuranyl)-8-hydroxyquinoline]
Human TOP2A
  inhibition of TOP2A decatenation (in words): complete inhibitory activity
[2]
  microsomal stability (in words): not readily transformed by Phase I metabolic enzymes
In vivo PK studies
  CL: 283.2 mL/min/kg

## CC(=O)Nc1ccc2c(-c3cc4ccccc4s3)ccnc2c1O [Compound 54, 7-Acetamido-4-(benzo[b]thiophen-2-yl)-8-hydroxyquinoline]
Human TOP2A
  inhibition of TOP2A decatenation (in words): inhibition was lost

## CC(=O)Nc1ccc2c(-c3ccco3)ccnc2c1O [Compound 55, 7-Acetamido-4-(2-furanyl)-8-hydroxyquinoline]
Human TOP2A
  inhibition of TOP2A decatenation (in words): significant loss of activity

## CC(=O)Nc1ccc2c(-c3ccsc3)ccnc2c1O [Compound 58, 7-Acetamido-4-(thiophen-3-yl)-8-hydroxyquinoline]
Human TOP2A
  inhibition of TOP2A decatenation (in words): improves activity compared to the 3-furanyl analog 56
[2]
  microsomal stability (in words): metabolized faster within the first 30 minutes; also recorded: biphasic kinetics

## O=C(CN1CCOCC1)Nc1ccc2c(-c3cc4ccccc4o3)ccnc2c1O [Compound 60, 4-(2-benzofuranyl)-8-hydroxy-7-(2-(morpholin-4-yl)acetamido)quinoline]
[2]
  microsomal stability (in words): not readily transformed by Phase I metabolic enzymes
SW620 tumor organoids
  tumor organoid growth in volume: significantly inhibited tumor organoid growth
[3]
  induction of apoptosis (caspase 3 and 7 cleavage) in words: induce apoptosis
In vivo PK studies
  CL: 137 mL/min/kg

## O=C(CCN1CCOCC1)Nc1ccc2c(-c3cc4ccccc4o3)ccnc2c1O [Compound 61, 4-(2-benzofuranyl)-8-hydroxy-7-(3-(morpholin-4-yl)propanamido)quinoline]
[2]; female, CD-1, mouse, pH 7.4
  half-life at 1 μg/mL: 15 min
[2]
  microsomal stability (in words): not readily transformed by Phase I metabolic enzymes
In vivo PK studies
  CL: 61.8 mL/min/kg

## COc1cc([C@@H]2c3cc4c(cc3[C@@H](O[C@@H]3O[C@@H]5CO[C@@H](C)O[C@H]5[C@H](O)[C@H]3O)[C@H]3COC(=O)[C@H]23)OCO4)cc(OC)c1O [etoposide]
[5]
  effect on TOP2A mediated TCF-transcription: do not inhibit

## O=C1NC(=S)NC(=O)C1C(=O)Nc1ccccc1 [merbarone]
[5]
  effect on TOP2A mediated TCF-transcription: do not inhibit

## Cn1ccc2c(c1=O)C(=O)c1nccc3c1c-2nc1ccccc13 [neo, neoamphimedine]
SW620
  DNA double stranded breaks (H2AX S139 phosphorylation immunofluorescence): do not cause DNA DSBs
[6]
  solubility in water: insoluble
[5]
  effect on TOP2A mediated TCF-transcription: prevents TCF-transcription
[7]
  metabolic stability: metabolically unstable
hTopoIIα
  mode of TOP2A inhibition: competitive mode of inhibition

From publication PMC7723234 (Journal of medicinal chemistry, 2019)
